Measurements reported in ChEMBL document CHEMBL3227968, “Synthesis and antitumor activity of water-soluble (2-chloroethyl)nitrosoureas” (1979).
The source made the active and inactive calls. No cut-off for these calls is given here.

Key:
L1210 [1] = assay: Antitumor activity against mouse L1210 cells allografted in mouse assessed as mouse survival after 30 days at 16 mg/kg, ip single dose relative to control; type: functional, organism-based; parameters: dose 16 mg/kg
How it was run: (§1)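 L1210 leukemia, 10⁶ cells implanted ip per mouse. One ip dose given on day 1. Six mice per dose level. Survivors counted at day 30. Median survival time also recorded as %T/C = (MST treated/MST control) × 100, with T/C > 125 taken as significant.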

L1210 [2] = assay: Antitumor activity against mouse L1210 cells allografted in mouse assessed as mouse survival after 30 days at 32 mg/kg, ip single dose relative to control; type: functional, organism-based; parameters: dose 32 mg/kg; how it was run: as §1
L1210 [3] = assay: Antitumor activity against mouse L1210 cells allografted in mouse assessed as mouse survival after 30 days at 128 mg/kg, ip single dose relative to control; type: functional, organism-based; parameters: dose 128 mg/kg; how it was run: as §1
L1210 [4] = assay: Antitumor activity against mouse L1210 cells allografted in mouse assessed as mouse survival after 30 days at 1 mg/kg, ip single dose relative to control; type: functional, organism-based; parameters: dose 1 mg/kg; how it was run: as §1
L1210 [5] = assay: Antitumor activity against mouse L1210 cells allografted in mouse assessed as tumor inhibition at 16 mg/kg, ip single dose relative to control; type: functional; conditions: route intraperitoneal
How it was run: (§2)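 L1210 leukemia, 10⁶ cells per mouse inoculated ip. Single ip dose given on day 1. Median survival time expressed as %T/C = (MST treated/MST control) × 100, with T/C > 125 counted as significant. Mice surviving at 30 days were recorded, six mice per treatment dose.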

L1210 [6] = assay: Antitumor activity against mouse L1210 cells allografted in mouse assessed as tumor inhibition at 128 mg/kg, ip single dose relative to control; type: functional; conditions: route intraperitoneal; how it was run: as §2
L1210 [7] = assay: Antitumor activity against mouse L1210 cells allografted in mouse assessed as mouse survival after 30 days at 4 mg/kg, ip single dose relative to control; type: functional, organism-based; parameters: dose 4 mg/kg; how it was run: as §1
L1210 [8] = assay: Antitumor activity against mouse L1210 cells allografted in mouse assessed as tumor inhibition at 64 mg/kg, ip single dose relative to control; type: functional; conditions: route intraperitoneal; how it was run: as §2
L1210 [9] = assay: Antitumor activity against mouse L1210 cells allografted in mouse assessed as tumor inhibition at 2 mg/kg, ip single dose relative to control; type: functional; conditions: route intraperitoneal; how it was run: as §2
L1210 [10] = assay: Antitumor activity against mouse L1210 cells allografted in mouse assessed as tumor inhibition at 4 mg/kg, ip single dose relative to control; type: functional; conditions: route intraperitoneal; how it was run: as §2
L1210 [11] = assay: Antitumor activity against mouse L1210 cells allografted in mouse assessed as median survival time at 32 mg/kg, ip single dose relative to control; type: functional; conditions: route intraperitoneal; how it was run: as §2
L1210 [12] = assay: Antitumor activity against mouse L1210 cells allografted in mouse assessed as mouse survival after 30 days at 8 mg/kg, ip single dose relative to control; type: functional, organism-based; parameters: dose 8 mg/kg; how it was run: as §1
L1210 [13] = assay: Antitumor activity against mouse L1210 cells allografted in mouse assessed as tumor inhibition at 1 mg/kg, ip single dose relative to control; type: functional; conditions: route intraperitoneal; how it was run: as §2
L1210 [14] = assay: Antitumor activity against mouse L1210 cells allografted in mouse assessed as mouse survival after 30 days at 2 mg/kg, ip single dose relative to control; type: functional, organism-based; parameters: dose 2 mg/kg; how it was run: as §1
L1210 [15] = assay: Antitumor activity against mouse L1210 cells allografted in mouse assessed as tumor inhibition at 8 mg/kg, ip single dose relative to control; type: functional; conditions: route intraperitoneal; how it was run: as §2
L1210 [16] = assay: Antitumor activity against mouse L1210 cells allografted in mouse assessed as tumor inhibition at 0.5 mg/kg, ip qd for 8 days relative to control; type: functional; conditions: route intraperitoneal
How it was run: (§3)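 L1210 leukemia, 10⁶ cells per mouse implanted ip. Dosing ip once daily for 8 days from day 1, with solutions prepared fresh daily. Read-out: median survival time as %T/C = (MST treated/MST control) × 100, with T/C > 125 taken as significant inhibition. Survivors counted at 30 days, six mice per dose.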

L1210 [17] = assay: Antitumor activity against mouse L1210 cells allografted in mouse assessed as tumor inhibition at 4 mg/kg, ip qd for 8 days relative to control; type: functional; conditions: route intraperitoneal; how it was run: as §3
L1210 [18] = assay: Antitumor activity against mouse L1210 cells allografted in mouse assessed as tumor inhibition at 1 mg/kg, ip qd for 8 days relative to control; type: functional; conditions: route intraperitoneal; how it was run: as §3
L1210 [19] = assay: Antitumor activity against mouse L1210 cells allografted in mouse assessed as tumor inhibition at 0.25 mg/kg, ip qd for 8 days relative to control; type: functional; conditions: route intraperitoneal; how it was run: as §3
L1210 [20] = assay: Antitumor activity against mouse L1210 cells allografted in mouse assessed as median survival time at 32 mg/kg, ip qd for 8 days relative to control; type: functional; conditions: route intraperitoneal; how it was run: as §3
L1210 [21] = assay: Antitumor activity against mouse L1210 cells allografted in mouse assessed as tumor inhibition at 16 mg/kg, ip qd for 8 days relative to control; type: functional; conditions: route intraperitoneal; how it was run: as §3
L1210 [22] = assay: Antitumor activity against mouse L1210 cells allografted in mouse assessed as mouse survival after 30 days at 32 mg/kg, ip qd for 8 days relative to control; type: functional, organism-based; parameters: dose 32 mg/kg
How it was run: as §1, with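 “Dosing” for “One”, “once daily for 8 days starting” for “dose given on”, “1, with solutions prepared fresh daily.” for “1.”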

L1210 [23] = assay: Antitumor activity against mouse L1210 cells allografted in mouse assessed as mouse survival after 30 days at 2 mg/kg, ip qd for 8 days relative to control; type: functional, organism-based; parameters: dose 2 mg/kg
How it was run: as §1, with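 “Dosing” for “One”, “once daily for 8 days starting” for “dose given on”, “1, with solutions prepared fresh daily.” for “1.”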

L1210 [24] = assay: Antitumor activity against mouse L1210 cells allografted in mouse assessed as mouse survival after 30 days at 8 mg/kg, ip qd for 8 days relative to control; type: functional, organism-based; parameters: dose 8 mg/kg
How it was run: as §1, with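 “Dosing” for “One”, “once daily for 8 days starting” for “dose given on”, “1, with solutions prepared fresh daily.” for “1.”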

L1210 [25] = assay: Antitumor activity against mouse L1210 cells allografted in mouse assessed as mouse survival after 30 days at 0.5 mg/kg, ip qd for 8 days relative to control; type: functional, organism-based; parameters: dose 0.5 mg/kg
How it was run: as §1, with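 “Dosing” for “One”, “once daily for 8 days starting” for “dose given on”, “1, with solutions prepared fresh daily.” for “1.”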

L1210 [26] = assay: Antitumor activity against mouse L1210 cells allografted in mouse assessed as mouse survival after 30 days at 0.25 mg/kg, ip qd for 8 days relative to control; type: functional, organism-based; parameters: dose 0.25 mg/kg
How it was run: as §1, with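 “Dosing” for “One”, “once daily for 8 days starting” for “dose given on”, “1, with solutions prepared fresh daily.” for “1.”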

L1210 [27] = assay: Antitumor activity against mouse L1210 cells allografted in mouse assessed as tumor inhibition at 8 mg/kg, ip qd for 8 days relative to control; type: functional; conditions: route intraperitoneal; how it was run: as §3
L1210 [28] = assay: Antitumor activity against mouse L1210 cells allografted in mouse assessed as tumor inhibition at 2 mg/kg, ip qd for 8 days relative to control; type: functional; conditions: route intraperitoneal; how it was run: as §3
L1210 [29] = assay: Antitumor activity against mouse L1210 cells allografted in mouse assessed as mouse survival after 30 days at 1 mg/kg, ip qd for 8 days relative to control; type: functional, organism-based; parameters: dose 1 mg/kg
How it was run: as §1, with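 “Dosing” for “One”, “once daily for 8 days starting” for “dose given on”, “1, with solutions prepared fresh daily.” for “1.”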

L1210 [30] = assay: Antitumor activity against mouse L1210 cells allografted in mouse assessed as mouse survival after 30 days at 16 mg/kg, ip qd for 8 days relative to control; type: functional, organism-based; parameters: dose 16 mg/kg
How it was run: as §1, with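 “Dosing” for “One”, “once daily for 8 days starting” for “dose given on”, “1, with solutions prepared fresh daily.” for “1.”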

L1210 [31] = assay: Antitumor activity against mouse L1210 cells allografted in mouse assessed as mouse survival after 30 days at 4 mg/kg, ip qd for 8 days relative to control; type: functional, organism-based; parameters: dose 4 mg/kg
How it was run: as §1, with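 “Dosing” for “One”, “once daily for 8 days starting” for “dose given on”, “1, with solutions prepared fresh daily.” for “1.”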

Row | SMILES | T/C (L1210 [5]) | Survival (L1210 [7]) | T/C (L1210 [9]) | T/C (L1210 [10]) | T/C (L1210 [11]) | Survival (L1210 [12]) | Survival (L1210 [14]) | T/C (L1210 [15]) | T/C (L1210 [16]) | T/C (L1210 [17]) | T/C (L1210 [18]) | T/C (L1210 [19]) | T/C (L1210 [20]) | T/C (L1210 [21]) | Survival (L1210 [23]) | Survival (L1210 [25]) | Survival (L1210 [26]) | T/C (L1210 [27]) | T/C (L1210 [28]) | Survival (L1210 [29]) | also measured
1 | O=NN(CCCl)C(=O)N[C@@H]1[C@H](O)[C@H](NC(=O)N(CCCl)N=O)[C@@H](O)[C@H](O)[C@H]1O | 179% | inactive | 121% | 114% | 214% | inactive | inactive | 171% |  |  |  |  |  |  |  |  |  |  |  |  | Survival (L1210 [1]): inactive; Survival (L1210 [2]): inactive; Survival (L1210 [3]): inactive; Survival (L1210 [4]): inactive; T/C (L1210 [6]): 86%; T/C (L1210 [8]): 250%; T/C (L1210 [13]): 100%
2 | O=NN(CCCl)C(=O)N[C@H]1[C@H](O)[C@H](O)[C@@H](O)[C@@H]1O |  |  |  |  |  |  |  |  | 114% | 207% | 157% | 144% | 171% | >471% | inactive | inactive | inactive | 243% | 221% | inactive | Survival (L1210 [22]): inactive; Survival (L1210 [24]): inactive
3 | O=NN(CCCl)C(=O)N[C@H]1[C@H](O)[C@H](O)[C@H](O)[C@@H]1O |  |  |  |  |  |  |  |  | 114% | 250% | 114% | 107% | 186% | >471% | inactive | inactive | inactive | >471% | 143% | inactive | Survival (L1210 [22]): inactive; Survival (L1210 [30]): Active
4 | O=NN(CCCl)C(=O)N[C@H]1[C@H](O)[C@@H](O)[C@@H](O)[C@@H]1O |  |  |  |  |  |  |  |  | 107% | 229% | 114% | 100% | 143% | 171% | inactive | inactive | inactive | 336% | 171% | inactive | Survival (L1210 [31]): inactive; Survival (L1210 [22]): inactive; Survival (L1210 [30]): inactive
5 | O=NN(CCCl)C(=O)N[C@H]1[C@@H](O)[C@@H](O)[C@H](NC(=O)N(CCCl)N=O)[C@@H](O)[C@@H]1O | >471% | inactive | 150% | 171% | 136% | inactive | inactive | 214% |  |  |  |  |  |  |  |  |  |  |  |  | Survival (L1210 [2]): inactive
6 | O=NN(CCCl)C(=O)NCCCl [CARMUSTINE] | 271% | inactive | 114% | 143% | >471% | inactive | inactive | 193% | 100% | 193% | 100% | 100% | 193% | >471% | inactive | inactive | inactive | 293% | 114% | inactive | Survival (L1210 [31]): inactive; Survival (L1210 [24]): inactive; Survival (L1210 [30]): Active
7 | O=NN(CCCl)C(=O)N[C@H]1[C@@H](O)[C@@H](O)[C@H](NC(=O)N(CCCl)N=O)[C@H](O)[C@@H]1O | >243% | inactive | 129% | 136% | >471% | inactive | inactive | 171% |  |  |  |  |  |  |  |  |  |  |  |  | Survival (L1210 [1]): inactive; Survival (L1210 [3]): inactive; Survival (L1210 [4]): inactive; T/C (L1210 [6]): 293%; T/C (L1210 [8]): 286%; T/C (L1210 [13]): 114%
